# What was measured:
# Type in all cases: biochemical
# CPK34 = CPK34 (Arabidopsis thaliana, UniProt Q3E9C0); test: Standard filter-based kinetic assay for kinase activity, CPK34
# Method in brief: (§1)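 Recombinant Arabidopsis CPK, GST-N/6xHis-C fusion, affinity-purified. Reactions used 1 ng/µL kinase and 0.1 mg/mL BSA in Ca²⁺/EGTA-buffered kinase buffer (1.1 mM CaCl₂, 1 mM EGTA). Peptide substrate was 0–200 µM. Started with 50 µM ATP plus 0.375 µCi [γ-³³P]ATP, 12 min at RT. Aliquots went onto P81 paper, were washed in 75 mM phosphoric acid, and counted by scintillation. kcat is in nmol P/min/mg enzyme; KM by Lineweaver–Burk.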
# CPK16 = biological target: T1, CPK16 (Arabidopsis thaliana, UniProt Q7XJR9); test: Standard filter-based kinetic assay for kinase activity, CPK16
# T1 sequence (Q7XJR9 1-571): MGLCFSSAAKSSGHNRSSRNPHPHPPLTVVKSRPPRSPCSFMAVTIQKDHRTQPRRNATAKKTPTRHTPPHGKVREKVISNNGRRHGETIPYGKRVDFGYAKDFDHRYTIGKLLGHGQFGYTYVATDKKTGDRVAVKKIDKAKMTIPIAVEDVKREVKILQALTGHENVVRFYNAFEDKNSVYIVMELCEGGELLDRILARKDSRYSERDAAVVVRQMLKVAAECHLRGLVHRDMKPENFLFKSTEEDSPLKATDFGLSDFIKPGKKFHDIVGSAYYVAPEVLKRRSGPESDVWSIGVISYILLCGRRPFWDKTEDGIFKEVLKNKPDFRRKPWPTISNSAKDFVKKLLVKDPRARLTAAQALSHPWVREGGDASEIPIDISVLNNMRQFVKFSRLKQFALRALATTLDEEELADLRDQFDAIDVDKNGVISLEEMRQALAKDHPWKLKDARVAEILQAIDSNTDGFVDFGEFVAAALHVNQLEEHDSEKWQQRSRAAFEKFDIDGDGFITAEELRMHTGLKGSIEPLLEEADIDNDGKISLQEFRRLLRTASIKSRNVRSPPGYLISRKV
# CPK1 = biological target: T2, CPK1 (Arabidopsis thaliana, UniProt Q06850); test: Standard filter-based kinetic assay for kinase activity, CPK1
# T2 sequence (Q06850 1-610): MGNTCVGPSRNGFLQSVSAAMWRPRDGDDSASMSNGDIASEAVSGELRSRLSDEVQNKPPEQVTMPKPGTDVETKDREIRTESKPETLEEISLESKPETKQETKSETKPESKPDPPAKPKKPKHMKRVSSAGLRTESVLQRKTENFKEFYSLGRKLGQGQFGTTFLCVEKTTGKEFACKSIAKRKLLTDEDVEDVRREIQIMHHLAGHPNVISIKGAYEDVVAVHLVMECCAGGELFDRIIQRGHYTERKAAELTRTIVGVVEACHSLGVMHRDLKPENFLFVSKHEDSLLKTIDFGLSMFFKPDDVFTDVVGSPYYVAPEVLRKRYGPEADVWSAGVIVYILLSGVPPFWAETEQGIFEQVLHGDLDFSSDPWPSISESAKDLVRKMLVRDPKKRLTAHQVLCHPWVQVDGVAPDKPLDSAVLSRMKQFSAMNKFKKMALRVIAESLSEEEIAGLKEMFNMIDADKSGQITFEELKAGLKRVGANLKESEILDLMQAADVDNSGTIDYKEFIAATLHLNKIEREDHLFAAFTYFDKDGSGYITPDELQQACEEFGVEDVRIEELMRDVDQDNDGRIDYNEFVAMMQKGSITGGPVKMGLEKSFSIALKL
# Method in brief: as §1
# CPK10 = biological target: T3, CPK10 (Arabidopsis thaliana, UniProt Q9M9V8); test: Standard filter-based kinetic assay for kinase activity, CPK10
# T3 sequence (Q9M9V8 1-545): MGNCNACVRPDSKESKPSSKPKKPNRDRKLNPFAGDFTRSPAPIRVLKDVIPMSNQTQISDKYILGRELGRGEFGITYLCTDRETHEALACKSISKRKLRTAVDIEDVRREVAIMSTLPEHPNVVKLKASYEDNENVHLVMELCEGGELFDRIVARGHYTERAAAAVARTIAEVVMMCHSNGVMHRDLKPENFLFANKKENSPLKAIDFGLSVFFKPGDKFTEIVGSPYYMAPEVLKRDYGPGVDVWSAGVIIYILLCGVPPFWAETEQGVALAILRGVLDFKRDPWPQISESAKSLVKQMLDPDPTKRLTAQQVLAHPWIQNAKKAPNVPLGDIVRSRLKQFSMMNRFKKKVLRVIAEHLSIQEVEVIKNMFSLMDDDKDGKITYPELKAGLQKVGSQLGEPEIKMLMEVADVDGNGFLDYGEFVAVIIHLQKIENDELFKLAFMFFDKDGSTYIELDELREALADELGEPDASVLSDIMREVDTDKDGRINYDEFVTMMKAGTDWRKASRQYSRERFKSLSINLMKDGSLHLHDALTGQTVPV
# Method in brief: as §1
# [1] = Table 4, independent reaction 1 (first value in cell)
# [2] = Table 4, independent reaction 2 (second value in cell)
# [3] = Table 5, independent reaction 1 (first value in cell)
# [4] = Table 5, independent reaction 2 (second value in cell)
# Chain of CPK34 (Q3E9C0 whole entry, the tested form may be a part): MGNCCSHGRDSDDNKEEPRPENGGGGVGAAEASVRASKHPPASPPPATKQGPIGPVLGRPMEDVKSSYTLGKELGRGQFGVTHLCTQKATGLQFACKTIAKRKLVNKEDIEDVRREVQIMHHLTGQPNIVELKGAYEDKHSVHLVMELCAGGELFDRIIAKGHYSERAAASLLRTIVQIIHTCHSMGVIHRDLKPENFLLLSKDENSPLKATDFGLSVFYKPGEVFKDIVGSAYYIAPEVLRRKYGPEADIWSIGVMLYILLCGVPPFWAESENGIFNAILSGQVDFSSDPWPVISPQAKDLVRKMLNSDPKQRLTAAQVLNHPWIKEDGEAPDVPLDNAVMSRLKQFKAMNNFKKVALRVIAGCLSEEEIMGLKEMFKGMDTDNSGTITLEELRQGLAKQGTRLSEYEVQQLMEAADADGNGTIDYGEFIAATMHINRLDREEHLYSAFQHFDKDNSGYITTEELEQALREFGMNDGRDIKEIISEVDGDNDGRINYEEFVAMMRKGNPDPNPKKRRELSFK
Substance,"Kcat, CPK34 (CPK34; [1])","Kcat, CPK34 (CPK34; [2])","Kcat, CPK16 (CPK16; [1])","Kcat, CPK16 (CPK16; [2])","Kcat, CPK34 (CPK34; [3])","Kcat, CPK34 (CPK34; [4])","kcat, CPK1 (CPK1; [3])","kcat, CPK1 (CPK1; [4])","kcat, CPK10 (CPK10; [3])","kcat, CPK10 (CPK10; [4])"
RYRRMERTSSMPRAS [jfh-097],502 nmol phosphate incorporated/min/mg CPK,718 nmol phosphate incorporated/min/mg CPK,3734 nmol phosphate incorporated/min/mg CPK,2677 nmol phosphate incorporated/min/mg CPK,,,,,,
"PLARTLSVAGLPGKK [ach-393, Syntide-2, reference compound]",,,,,155 nmol phosphate incorporated/min/mg enzyme,225 nmol phosphate incorporated/min/mg enzyme,362 nmol phosphate incorporated/min/mg enzyme,482 nmol phosphate incorporated/min/mg enzyme,252 nmol phosphate incorporated/min/mg enzyme,217 nmol phosphate incorporated/min/mg enzyme
"KRFSFKKSFKLSGFSFKK [ach-400, reference compound]",398 nmol phosphate incorporated/min/mg CPK,541 nmol phosphate incorporated/min/mg CPK,1795 nmol phosphate incorporated/min/mg CPK,1429 nmol phosphate incorporated/min/mg CPK,,,,,,
VKIISRIF[S]QRSFRR [jfh-515],223 nmol phosphate incorporated/min/mg CPK,231 nmol phosphate incorporated/min/mg CPK,5114 nmol phosphate incorporated/min/mg CPK,4854 nmol phosphate incorporated/min/mg CPK,,,,,,
aDFLKRLLSaGMNPN [jfh-597],,,,,475 nmol phosphate incorporated/min/mg enzyme,614 nmol phosphate incorporated/min/mg enzyme,5790 nmol phosphate incorporated/min/mg enzyme,5900 nmol phosphate incorporated/min/mg enzyme,1264 nmol phosphate incorporated/min/mg enzyme,1639 nmol phosphate incorporated/min/mg enzyme
